Only some compounds are listed: those with a hit (about 2.3% of all), similar ones and a draw of the others.
ABCG2 inh: ABCG2 efflux pump inhibitors, primary screen, multiplex with ABCB1, IgMXP3 cells, flow cytometry. Broad substrate specificity ATP-binding cassette transporter ABCG2 (Homo sapiens), Q9UNQ0. JC-1 efflux. inhibition, % at 6.6 µM. AID 1325, 2008. hit rate 0.1% among 190,000;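 active means inhibition above 80%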
Target sequence (Q9UNQ0 whole entry, looked up): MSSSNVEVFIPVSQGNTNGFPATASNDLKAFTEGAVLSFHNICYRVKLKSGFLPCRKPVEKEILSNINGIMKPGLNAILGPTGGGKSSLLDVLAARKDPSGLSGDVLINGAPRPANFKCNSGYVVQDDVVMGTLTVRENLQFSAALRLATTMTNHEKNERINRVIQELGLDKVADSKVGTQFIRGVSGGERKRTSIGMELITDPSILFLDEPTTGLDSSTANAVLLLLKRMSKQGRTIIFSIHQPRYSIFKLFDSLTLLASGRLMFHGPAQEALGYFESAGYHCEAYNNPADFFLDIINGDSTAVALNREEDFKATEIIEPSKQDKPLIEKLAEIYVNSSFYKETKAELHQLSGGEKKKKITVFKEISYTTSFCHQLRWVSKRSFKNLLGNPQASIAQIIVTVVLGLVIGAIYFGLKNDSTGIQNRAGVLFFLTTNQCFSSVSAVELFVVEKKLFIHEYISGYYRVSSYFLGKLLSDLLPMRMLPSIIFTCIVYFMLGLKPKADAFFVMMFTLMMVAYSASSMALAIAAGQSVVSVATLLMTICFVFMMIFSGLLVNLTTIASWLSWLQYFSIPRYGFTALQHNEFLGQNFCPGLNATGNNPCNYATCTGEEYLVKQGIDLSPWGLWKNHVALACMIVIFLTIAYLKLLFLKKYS
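Test system: ABCG2 IgMXP3 and barcoded ABCB1 CCRF-Adr cell mix; Schedule: cells with compound and JC-1, 10 min at 25 °C, rotating, no wash; Technique: flow cytometry of retained JC-1 fluorescence; Measure: % inhibition of efflux relative to nicardipine and DMSO; Controls: nicardipine high and DMSO low controls.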
MEKK2mut PB1 HTS: MEK5 binding signal on mutant MEKK2 PB1, primary screen, biochemical, multiplex bead flow cytometry, Alexa488-MEK5 | percent response, % at 10 µM | hit rate 0.35% among 290,000 | Alexa488-MEK5 binding to MEKK2 mutant; in the data active means percent response above about 24%, passing the limit was not always enough
MEKK2 WT-MEK5: modulators of MEK5 binding to wildtype MEKK2, primary screen, biochemical, multiplex bead flow cytometry, Alexa488-MEK5. Mitogen-activated protein kinase kinase kinase 2 (Homo sapiens), Q9Y2U5. hit rate 1.1% among 290,000. Alexa488-MEK5 binding to MEKK2 WT; actives lie on both sides. binding response (% of control), % at 10 µM; in the data active means binding response below about 67% or above about 130%
MEKK3 PB1 HTS: modulators of MEKK3-MEK5 PB1 binding, primary screen, biochemical, wildtype MEKK3, multiplex bead flow cytometry, Alexa488-MEK5 | Mitogen-activated protein kinase kinase kinase 3 (Homo sapiens), Q99759 | bead-based flow cytometry, Alexa488-MEK5 binding to MEKK3; actives lie on both sides; 0 = blocked by unlabeled MEK5, 100 = vehicle | binding response (% of control), % at 10 µM | hit rate 1.4% among 290,000 | AID 1529, 2009;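 active means binding response more than 3 SD above or below the average of its plate-row segment, actives on both sides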;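 further: Alexa488 bead fluorescence after subtracting the streptavidin-only scavenger bead signal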
ABCB1 inh: ABCB1 efflux pump inhibitors, primary screen, cell-based, multiplex, flow cytometry, ABCG2 counter-screen; inhibition, % at 6.6 µM; AID 1326, 2008; CCRF-Adr cells, JC-1 efflux; hit rate 0.067% among 190,000; in the data active means inhibition above about 40%;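 further: higher value means more JC-1 retained so stronger ABCB1 efflux block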
MEKK2wt confirm: modulators of MEK5 binding to wildtype MEKK2, confirmation, biochemical, single concentration, multiplex bead flow cytometry | AID 1892, 2009 | hit rate 2.4% among 5,900 | shares compounds with MEKK3 PB1 HTS | binding response (% of control), % at 10 µM | Alexa488-MEK5 binding to MEKK2 WT; actives lie on both sides; in the data active means binding response below about 16% or above about 210%; inactive means in between
MEKK2mut-MEK5: mutant MEKK2 PB1-MEK5 binding signal retest – biochemical, single concentration, multiplex bead flow cytometry, confirmation; percent response, % at 10 µM; shares compounds with MEKK3 PB1 HTS; Alexa488-MEK5 binding to MEKK2 mutant; AID 1893, 2009; hit rate 2% among 5,900; in the data active means percent response mostly above about 71%, no sharp cut-off; inactive means mostly below about 38%;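 further: higher means compound restores mutant binding toward wildtype level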
MEKK3 confirm: MEKK3 wild-type PB1 binding to MEK5, inhibitors, confirmation, biochemical, bead multiplex flow cytometry, single concentration, wildtype; Alexa488-MEK5 binding to MEKK3; stronger effect = lower value; shares compounds with MEKK3 PB1 HTS; binding response (% of control), % at 10 µM; hit rate 1.8% among 5,900;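 active means binding response below 72% of control, or above a set upper limit, though filed actives all read lower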
Numbers stand for hits; [ ] = another dose, or the depositor's remark.

`CC1CC(C)CN(C(=O)C2CCN(S(=O)(=O)c3ccc4c(c3)CC(C)N4C(=O)C3CC3)CC2)C1` (configuration not stated) gave MEKK2mut PB1 HTS inactive, MEKK2 WT-MEK5 inactive and MEKK3 PB1 HTS inactive.
For CC(C)(C)C(=O)N1N=C(c2cccc(NS(C)(=O)=O)c2)CC1c1cccs1 (configuration not stated) the results were ABCG2 inh inactive, MEKK2mut PB1 HTS inactive, MEKK2 WT-MEK5 inactive, MEKK3 PB1 HTS inactive and ABCB1 inh inactive.
`CCN(CC)CCNC(=O)c1ccc2c(=O)n(CCc3ccccc3)c(=O)[nH]c2c1` gave ABCG2 inh inactive, MEKK2mut PB1 HTS inactive, MEKK2 WT-MEK5 135.0, MEKK3 PB1 HTS 125.0, ABCB1 inh inactive, MEKK2wt confirm inactive, MEKK2mut-MEK5 inactive and MEKK3 confirm inactive.
For CCCc1cc(=O)[nH]c(SCc2cc(C(=O)OC)c(C)o2)n1 the results were ABCG2 inh inactive, MEKK2mut PB1 HTS inactive, MEKK2 WT-MEK5 3.0[inhibitor], MEKK3 PB1 HTS 2.0[inhibitor], ABCB1 inh inactive, MEKK2wt confirm inactive, MEKK2mut-MEK5 inactive and MEKK3 confirm inactive.
`Nc1c(Cl)ncnc1N/N=C/c1ccc(O)cc1` gave MEKK2mut PB1 HTS inactive, MEKK2 WT-MEK5 53[inhibitor], MEKK3 PB1 HTS 51[inhibitor], MEKK2wt confirm inactive, MEKK2mut-MEK5 inactive and MEKK3 confirm inactive.
CCC(C)(C)c1ccc(OCCCC[n+]2ccc(C)cc2)c(C(C)(C)CC)c1 was read as ABCG2 inh inactive, MEKK2mut PB1 HTS 56.0, MEKK2 WT-MEK5 189.0, MEKK3 PB1 HTS inactive, ABCB1 inh inactive, MEKK2wt confirm inactive, MEKK2mut-MEK5 inactive and MEKK3 confirm inactive.
For O=c1c(Cl)c(N2CCNCC2)cnn1C12CC3CC(CC(C3)C1)C2 the results were ABCG2 inh inactive, MEKK2mut PB1 HTS inactive, MEKK2 WT-MEK5 inactive, MEKK3 PB1 HTS inactive and ABCB1 inh inactive.
Screening CCCN(CCC)CCNC(=O)c1cc2c(-c3ccc(Cl)cc3)nn(C)c2s1 returned MEKK2mut PB1 HTS 42.0, MEKK2 WT-MEK5 184.0, MEKK3 PB1 HTS inactive, MEKK2wt confirm inactive, MEKK2mut-MEK5 92.0 and MEKK3 confirm inactive.
O=c1c2cc(Cl)ccc2[nH]c(=S)n1Cc1ccccn1 was read as ABCG2 inh inactive, MEKK2mut PB1 HTS inactive, MEKK2 WT-MEK5 inactive, MEKK3 PB1 HTS 151, ABCB1 inh inactive, MEKK2wt confirm inactive, MEKK2mut-MEK5 inactive and MEKK3 confirm inactive.
`Cc1ccc(-c2c[n+](CC(=O)Nc3nc(-c4ccccc4)cs3)c3n2CCC3)cc1` gave MEKK2mut PB1 HTS inactive, MEKK2 WT-MEK5 183, MEKK3 PB1 HTS inactive, MEKK2wt confirm inactive, MEKK2mut-MEK5 inactive and MEKK3 confirm inactive.
Screening CC12CCC(=O)C=C1CCC1C2C(=O)CC2(C)C1CC[C@]2(O)C(=O)CO (some centres not stated) returned MEKK2mut PB1 HTS inactive, MEKK2 WT-MEK5 inactive and MEKK3 PB1 HTS inactive.
O=C(/C=C/c1cccs1)N1CCN(c2ccc(F)cc2)CC1 was read as MEKK2mut PB1 HTS inactive, MEKK2 WT-MEK5 62[inhibitor], MEKK3 PB1 HTS inactive, MEKK2wt confirm inactive, MEKK2mut-MEK5 inactive and MEKK3 confirm inactive.
O=C(Cc1c[nH]c2ccccc12)N1CCc2ccccc21 was read as ABCG2 inh inactive, MEKK2mut PB1 HTS inactive, MEKK2 WT-MEK5 1.0[inhibitor], MEKK3 PB1 HTS 2.0[inhibitor], ABCB1 inh inactive, MEKK2wt confirm inactive, MEKK2mut-MEK5 inactive and MEKK3 confirm inactive.
Screening COc1ccc(-c2nn(-c3ccccc3)cc2/C=N/N=C(N)N)cc1OC returned ABCG2 inh inactive, MEKK2mut PB1 HTS inactive, MEKK2 WT-MEK5 148.0, MEKK3 PB1 HTS inactive, ABCB1 inh inactive, MEKK2wt confirm inactive, MEKK2mut-MEK5 inactive and MEKK3 confirm inactive.
COc1cccc2sc(N(CCCN(C)C)C(=O)c3ccc(S(=O)(=O)N4CCCc5ccccc54)cc3)nc12 was read as MEKK2mut PB1 HTS 38, MEKK2 WT-MEK5 187, MEKK3 PB1 HTS inactive, MEKK2wt confirm inactive, MEKK2mut-MEK5 inactive and MEKK3 confirm inactive.
Screening CC(C)c1ccc(N(C(=O)c2csnn2)C(C(=O)NC2CCCC2)c2cccnc2)cc1 (configuration not stated) returned MEKK2mut PB1 HTS inactive, MEKK2 WT-MEK5 inactive and MEKK3 PB1 HTS inactive.
`CN(C)c1ccc(/C=C/C=C2/SC(=S)N(c3ccccc3)C2=O)cc1` gave ABCG2 inh inactive, MEKK3 PB1 HTS 0.0[inhibitor], ABCB1 inh inactive, MEKK2wt confirm inactive, MEKK2mut-MEK5 inactive and MEKK3 confirm 69.
`O=[N+]([O-])c1cc(C(F)(F)F)cc([N+](=O)[O-])c1NCc1cccnc1` gave ABCG2 inh inactive, MEKK2mut PB1 HTS inactive, MEKK2 WT-MEK5 inactive, MEKK3 PB1 HTS inactive and ABCB1 inh inactive.
For C[C@@H]1C[C@H]2[C@@H]3CCC4=CC(=O)C=C[C@]4(C)[C@@]3(F)[C@@H](O)C[C@]2(C)[C@H]1C(=O)CO the results were ABCG2 inh inactive, MEKK2mut PB1 HTS inactive, MEKK2 WT-MEK5 inactive, MEKK3 PB1 HTS 122.0, ABCB1 inh inactive, MEKK2wt confirm inactive, MEKK2mut-MEK5 inactive and MEKK3 confirm inactive.
`Cc1cc2ncn(CCC(=O)NC(C)(C)C)c2cc1C` gave ABCG2 inh inactive, MEKK2mut PB1 HTS inactive, MEKK2 WT-MEK5 4.0[inhibitor], MEKK3 PB1 HTS 3.0[inhibitor], ABCB1 inh inactive, MEKK2wt confirm inactive, MEKK2mut-MEK5 inactive and MEKK3 confirm inactive.
For COc1cccc2sc(N(CCN(C)C)C(=O)/C=C/c3cccs3)nc12 the results were ABCG2 inh inactive, MEKK2mut PB1 HTS inactive, MEKK2 WT-MEK5 inactive, MEKK3 PB1 HTS inactive and ABCB1 inh inactive.
For COc1cccc(C(C)NC(=O)C2CCCC2)c1 (configuration not stated) the results were MEKK2mut PB1 HTS inactive, MEKK2 WT-MEK5 inactive and MEKK3 PB1 HTS inactive.
For O=S(=O)(c1ccc(Cl)cc1)n1ccc(-c2cccc(OCc3c(F)cccc3Cl)c2)n1 the results were ABCG2 inh inactive, MEKK2mut PB1 HTS inactive, MEKK2 WT-MEK5 inactive, MEKK3 PB1 HTS inactive and ABCB1 inh inactive.
`COc1cc(-c2nc3n(n2)C(c2ccncc2)C(C(N)=O)=C(C)N3)cc(OC)c1OC` (configuration not stated) gave ABCG2 inh inactive, MEKK2mut PB1 HTS inactive, MEKK2 WT-MEK5 inactive, MEKK3 PB1 HTS 122, ABCB1 inh inactive, MEKK2wt confirm inactive, MEKK2mut-MEK5 inactive and MEKK3 confirm inactive.

High-throughput results as filed in PubChem.
